Assay outcomes as filed in PubChem.
This excerpt belongs to a sample that is enriched for hits.
KDM4C inh = inhibitors of human demethylase GASC-1 KDM4C. Q9H3R0. GST-KDM4C 2-372, H3K9me3 peptide, LANCE TR-FRET. inhibition, % at 12.5 µM. 96,000 compounds, 0.15% hits;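 active = mean replicate inhibition above about 25%, with at least 55% of replicates also reaching it, limit read from the data, passing the limit was not always enough; inconclusive = only one of those two conditions met; inactive = neither condition met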
Target sequence (Q9H3R0 2-372 limits assumed): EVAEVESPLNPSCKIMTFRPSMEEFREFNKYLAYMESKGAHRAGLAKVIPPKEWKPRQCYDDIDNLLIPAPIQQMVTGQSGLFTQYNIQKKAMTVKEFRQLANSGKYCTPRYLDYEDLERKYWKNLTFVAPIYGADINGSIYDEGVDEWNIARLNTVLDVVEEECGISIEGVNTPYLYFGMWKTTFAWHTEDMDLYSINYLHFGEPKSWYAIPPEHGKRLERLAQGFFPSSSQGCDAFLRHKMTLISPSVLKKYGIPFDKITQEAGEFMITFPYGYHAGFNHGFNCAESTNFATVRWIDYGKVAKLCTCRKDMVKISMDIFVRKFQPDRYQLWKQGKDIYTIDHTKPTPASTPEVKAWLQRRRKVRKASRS
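Test system – GST-tagged GASC-1 (JMJD2C) catalytic fragment, aa 2-372 · Medium – HEPES buffer, pH 7.5, plus ascorbate · Reagent – H3K9me3 peptide with Fe(II)/2OG · Compound – one test concentration per compound · Timing – 30 min reaction, 60 min detection, RT · Technique – TR-FRET with Eu antibody and ULight streptavidin, EDTA stop · Read-out basis – inhibition from TR-FRET ratio decrease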
T cruzi growth-1 = inhibitors of T. cruzi proliferation. inhibition, % at 8.34 µM. 77,000 compounds, 5.9% hits. T. cruzi beta-gal in NIH3T3, GalScreen luminescence, 90 h;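 active = mean inhibition above about 93%, with at least 55% of replicates each passing it, limit read from the data, passing the limit was not always enough; inconclusive = only one of those two conditions holds; inactive = neither condition holds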
IDH1 R132H inh = inhibitors of human IDH1 R132H. O75874. IDH1 R132H reductase, diaphorase/resazurin fluorescence, 60 min. inhibition, % at 10 µM. 70,000 compounds, 0.18% hits. AID 624101; in the data active = inhibition above about 34%; inconclusive = no clear call, values can overlap the other calls; inactive = below about 11%;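 also: 0% = DMSO and 100% = no enzyme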
T cruzi growth-2 = Trypanosoma cruzi proliferation inhibition. shares compounds with T cruzi growth-1. T. cruzi beta-gal in NIH3T3, GalScreen luminescence, 90 h. inhibition, % at 8.35 µM. 5,600 compounds, 72% hits;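 active = mean replicate inhibition above about 95% and at least 55% of replicates individually reaching it, limit read from the data; inconclusive = only one of the two criteria is met; inactive = neither criterion is met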
T cruzi growth-3 = Trypanosoma cruzi proliferation inhibition. shares compounds with T cruzi growth-1. T. cruzi beta-gal in NIH3T3, GalScreen luminescence, 90 h. inhibition, % at 2.09 µM. 5,600 compounds, 21% hits;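 active = mean inhibition above about 95%, with at least 55% of replicates also reaching it, limit read from the data; inconclusive = meets just one of the two conditions; inactive = meets neither condition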;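 also: plate controls were neutral control median for no effect and positive control median for full effect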
NIH3T3 tox = cytotoxicity in mouse NIH/3T3 fibroblasts; NIH/3T3 viability, CellTiter-Glo ATP luminescence, 90 h; AID 651742; 5,600 compounds, 14% hits; cytotoxicity (signal decrease), % at 8.35 µM; shares compounds with T cruzi growth-1;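 active = mean signal decrease across replicates above about 35% based on untreated-well scatter, with enough replicates individually passing, limit read from the data; inconclusive = no rule stated though some were filed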;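 also: 0% = median of neutral control wells and 100% = median of positive control wells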
3T3 cytotox 2 = cytotoxicity in mouse NIH/3T3 fibroblasts | 5,600 compounds, 56% hits | AID 651744 | inhibition, % at 24.9 µM | shares compounds with T cruzi growth-1 | NIH/3T3 viability, CellTiter-Glo ATP luminescence, 90 h;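 active = mean loss of cell viability signal at or above a set limit, and enough replicates individually reaching it; inconclusive = meets only the mean limit or only the replicate share; inactive = meets neither condition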;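 also: 0% = median of neutral control wells and 100% = median of positive control wells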
* marks the source's active call; other numbers are inactive results.

What do the screens show for `C[C@@H]1CCCCO[C@H](CN(C)C(=O)Cc2ccccc2)[C@H](C)CN([C@H](C)CO)C(=O)c2cc(NC(=O)c3ccccc3)ccc2O1`?
KDM4C inh: 11; T cruzi growth-1: 61

Results for C[C@@H]1CCCCO[C@H](CN(C)S(=O)(=O)c2ccc(Cl)cc2)[C@@H](C)CN([C@H](C)CO)C(=O)c2cc(NS(=O)(=O)c3cccs3)ccc2O1 ?
KDM4C inh: 3; T cruzi growth-1: 87

How did C[C@H](CO)N1C[C@H](C)[C@@H](CN(C)Cc2ccc(-c3ccccc3)cc2)Oc2cc(C#C[C@@H](C)O)ccc2S1(=O)=O do in these assays?
KDM4C inh: -1; T cruzi growth-1: 97*; T cruzi growth-2: 87; T cruzi growth-3: 107*; NIH3T3 tox: 109*; 3T3 cytotox 2: 104*

What do the screens show for `COc1cc(OC)c2ccc(=O)oc2c1CC(O)C(C)(C)OC` (stereo unspecified)?
IDH1 R132H inh: 0

What do the screens show for `COc1cccc(-c2ccc3c(c2)O[C@@H](CN(C)Cc2ccncc2)[C@@H](C)CN([C@@H](C)CO)S3(=O)=O)c1`?
KDM4C inh: -2; IDH1 R132H inh: 0

Results for O=C(c1ccc2c(c1)OCO2)N1C[C@H]2[C@@H](c3ccccc31)[C@H](CO)N2Cc1ccc2c(c1)OCO2 ?
KDM4C inh: -1; T cruzi growth-1: 43

Results for Cc1cc(C(=O)CSc2nnc3sc4ccccc4n23)c(C)n1Cc1ccccc1 ?
IDH1 R132H inh: -1

Results for CCc1cnc(N2[C@H](C#N)[C@@H](c3ccc(C#CC(C)C)cc3)[C@@H]2CO)s1 ?
KDM4C inh: -4; T cruzi growth-1: 98*; T cruzi growth-2: 104*; T cruzi growth-3: 110*; NIH3T3 tox: -3; 3T3 cytotox 2: 43*

Results for COc1ccc(CN(C)C[C@H]2OCCCC[C@@H](C)Oc3ccc(NS(=O)(=O)c4ccc(OC)cc4)cc3C(=O)N([C@H](C)CO)C[C@@H]2C)cc1 ?
KDM4C inh: 0; T cruzi growth-1: -21

How did CN(C)C(=O)[C@H]1[C@H](CO)[C@H]2Cn3c(ccc(-c4ccccc4)c3=O)[C@@H]1N2CC1CCCC1 do in these assays?
KDM4C inh: 0; T cruzi growth-1: inconclusive; T cruzi growth-2: 85; T cruzi growth-3: 26; NIH3T3 tox: 5; 3T3 cytotox 2: inconclusive

Results for COCC#Cc1ccc2c(c1)O[C@@H](CN(C)Cc1ccccc1)[C@H](C)CN([C@@H](C)CO)S2(=O)=O ?
KDM4C inh: -4; T cruzi growth-1: 101*; IDH1 R132H inh: -2; T cruzi growth-2: 85; T cruzi growth-3: 64; NIH3T3 tox: 52*; 3T3 cytotox 2: 99*

How did C[C@H](NC(=O)C[C@H]1CC[C@H]2[C@@H](COC[C@@H](O)CN2C(=O)Nc2cc(Cl)cc(Cl)c2)O1)c1ccccc1 do in these assays?
KDM4C inh: 0; T cruzi growth-1: 40

What do the screens show for `C[C@@H]1CN([C@@H](C)CO)S(=O)(=O)c2ccc(C#CC3CC3)cc2O[C@H]1CN(C)C(=O)c1cnccn1`?
KDM4C inh: 0; T cruzi growth-1: 38; IDH1 R132H inh: 0

Results for CC=Cc1ccc2n(c1=O)C[C@@H]1[C@@H](CO)[C@H](C(=O)Nc3ccc(-c4ccccc4)cc3)N(CCC)[C@H]21 (mixture of isomers) ?
KDM4C inh: -1; T cruzi growth-1: 103*; T cruzi growth-2: 100*; T cruzi growth-3: 68; NIH3T3 tox: 7; 3T3 cytotox 2: 106*

What do the screens show for `CCS(=O)(=O)N1CC(=O)N2[C@H](CO)[C@@H](c3ccc(C#CCC(C)C)cc3)[C@@H]2C1`?
KDM4C inh: -2

Results for COc1ccccc1CNC(=O)C[C@H]1CC[C@H]2[C@@H](COC[C@@H](O)CN2Cc2cccc(-c3ccncc3)c2)O1 ?
KDM4C inh: 1; T cruzi growth-1: 113*; T cruzi growth-2: 82; T cruzi growth-3: 82; NIH3T3 tox: 6; 3T3 cytotox 2: 31*

Results for CN1c2ccc(-c3ccccc3)cc2[C@H]2[C@H](CCN2C(=O)Cc2ccccn2)[C@@H]1CO ?
KDM4C inh: 3; T cruzi growth-1: 113*; T cruzi growth-2: 103*; T cruzi growth-3: 59; NIH3T3 tox: -41; 3T3 cytotox 2: -11

How did Cc1noc(C)c1NC(=O)N(C)C[C@@H]1Oc2cc(C#CCN(C)C)ccc2S(=O)(=O)N([C@H](C)CO)C[C@@H]1C do in these assays?
KDM4C inh: 3; T cruzi growth-1: 10; IDH1 R132H inh: 2

What do the screens show for `Cc1ccc(S(=O)(=O)N2C[C@H](O)COC[C@@H]3O[C@H](CC(=O)NCc4ccc(Cl)c(Cl)c4)CC[C@H]32)cc1`?
KDM4C inh: 0; T cruzi growth-1: 88

What do the screens show for `O=C(C[C@H]1CC[C@@H]2[C@H](COC[C@H](O)CN2Cc2ccc3c(c2)OCO3)O1)Nc1ccc(-c2ccccc2)cc1`?
KDM4C inh: 1; T cruzi growth-1: 112*; T cruzi growth-2: 106*; T cruzi growth-3: 35; NIH3T3 tox: 5; 3T3 cytotox 2: 50*

Results for C[C@@H]1CN([C@@H](C)CO)S(=O)(=O)c2ccc(C3=CCCCC3)cc2O[C@H]1CN(C)S(=O)(=O)c1ccc(F)cc1 ?
KDM4C inh: 1; T cruzi growth-1: 121*; T cruzi growth-2: 104*; T cruzi growth-3: 92; NIH3T3 tox: 29; 3T3 cytotox 2: 31*

Results for CN1c2ccc(-c3ccccc3)cc2[C@@H]2[C@@H](CCN2C(=O)c2ccncc2)[C@H]1CO ?
KDM4C inh: 0; T cruzi growth-1: 86

What do the screens show for `CCC(=O)N1[C@H](CO)[C@H]2c3ccccc3N(S(=O)(=O)c3ccc(F)cc3)C[C@H]21`?
KDM4C inh: -2; T cruzi growth-1: 20

How did COCC(=O)N1C[C@@H](C)[C@@H](OC)CN(C)C(=O)c2ccc(NC(=O)Nc3ccccc3)cc2OC[C@@H]1C do in these assays?
KDM4C inh: 1; T cruzi growth-1: -25; IDH1 R132H inh: 0

What do the screens show for `CCCC#Cc1ccc2c(c1)O[C@@H](CN(C)C(=O)CC1CC1)[C@H](C)CN([C@@H](C)CO)S2(=O)=O`?
KDM4C inh: -2; T cruzi growth-1: inconclusive; IDH1 R132H inh: 0; T cruzi growth-2: 106*; T cruzi growth-3: 56; NIH3T3 tox: 10; 3T3 cytotox 2: 49*

What do the screens show for `CN(C)C(=O)[C@@H]1[C@@H](CO)[C@@H]2Cn3c(ccc(-c4ccccc4)c3=O)[C@H]1N2C(=O)C1CCC1`?
KDM4C inh: 19; T cruzi growth-1: active; T cruzi growth-2: 55; T cruzi growth-3: -19; NIH3T3 tox: -14; 3T3 cytotox 2: 7

Results for C/C=C1\C(O[C@@H]2O[C@H](CO)[C@@H](O)[C@H](O)[C@H]2O)OC=C(C(=O)OC)C1CC(=O)OCC(O)c1ccc(O)c(O)c1 (stereo partly specified) ?
IDH1 R132H inh: 4
